Article PMC6023675 (Journal of molecular biology, 2018)

Key:
[1] = system: cell-free translation of firefly luciferase in E. coli S30 cell extract; assay type: biochemical; conditions: 30 μM inhibitor
In short: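 In vitro transcribed firefly luciferase mRNA (100 ng) was translated in E. coli S30 extract at 37°C for 30 min with test compound at 30 μM final. Luciferase activity was read with Steady-Glo substrate. Reactions were run in triplicate; error bars are confidence interval (α = 0.05).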

[2] = system: E. coli 70S ribosomes; assay: Competition binding assay with BODIPY-labeled erythromycin; conditions: ratio of KDapp versus CLM; listed as L-histidyl analogue
In short: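 E. coli 70S ribosomes (25 nM) preincubated with BODIPY-erythromycin (4 nM) for 30 min at 25°C in 20 mM HEPES-KOH pH 7.5, 50 mM NH₄Cl, 10 mM Mg acetate, 0.05% Tween-20. Test compound was added at 0.1 μM to 1 mM, then incubated 2 h to equilibrium. Fluorescence polarization was read to give apparent KD by competition.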

[3] = system: ribosome translating synthetic ORF […]; assay: Primer extension inhibition; assay type: biochemical; conditions: 100 μM antibiotic, with or without mupirocin 50 μM, ORF MFKAFKNIIRTRTL

O=C(N[C@H](CO)[C@H](O)c1ccc([N+](=O)[O-])cc1)C(Cl)Cl [CLM, chloramphenicol]
Inhibition of firefly luciferase synthesis (in words) [1]: near-complete inhibition

N[C@@H](Cc1c[nH]cn1)C(=O)N[C@H](CO)[C@H](O)c1ccc([N+](=O)[O-])cc1 [His-CAM (1)]
Affinity for the ribosome relative to CLM (fold higher) [2]: 10 fold

C=C[C@]1(C)C[C@@H](OC(=O)CS[C@@H]2C[C@H]3CC[C@@H](C2)N3C)[C@]2(C)[C@H](C)CC[C@]3(CCC(=O)[C@H]32)[C@@H](C)[C@@H]1O [retapamulin (RET), retapamulin]
Site of antibiotic-induced translation arrest (toe-printing) [3]: arrests the ribosome at the start codon
